Experiment [1] relates to Rattus norvegicus. Put plainly: Natriuretic potency was evaluated as oral dose required to produce an excretion of 2 mequiv of Na+/Kg of rat body weight. It counts as functional. The procedure, abridged: (§1)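 Oral gavage in female rats fed glucose and water overnight. DOCA 5 mg sc is given 2 h before dosing, and rats are loaded with isotonic NaCl-KCl (40:60) to 3% body weight right after dosing. Na+ excretion is collected over 4 h, four rats/dose. ED2 is taken from a linear regression of Na+ excretion vs log dose.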

In experiment [2] the test system is Canis familiaris. Put plainly: Natriuretic potency was evaluated as oral dose required to produce an excretion of 2 mequiv of Na+/Kg of dog body weight, ED5 value based on N=2 dogs/dose. It counts as functional, Canis lupus familiaris. The procedure, abridged: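 Conscious nonloaded female dogs dosed orally, two dogs/dose. ED5 is derived from a linear regression of Na+ excretion vs log dose.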

Experiment [3] relates to Rattus norvegicus. The experiment in a line: Natriuretic potency was evaluated as oral dose required to produce an excretion of 2 mequiv of Na+/Kg of rat body weight, ED2 value based on N=4 rats/dose. It counts as functional. The procedure, abridged:
as §1

The species named for experiment [4] is Rattus norvegicus. The experiment in a line: Fractional delivery of Na+ to puncture site (percent of filtered load) of early distal tubular segments in the exposed kidney. It is filed as functional. The gist of the method:
(§2)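 Male adult Sprague-Dawley rats prepared for free-flow micropuncture, infused with Ringer's solution at 2 mL/100 g per h plus [3H]inulin (100 μCi/h). Early and late distal tubular fluid sampled from the exposed kidney during control periods and after a single iv bolus of 0.1 mg/kg given over 20–30 s. Control and treated groups compared by unpaired t test.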

Experiment [5] is filed under the species Rattus norvegicus. Put plainly: Fractional delivery of K+ to puncture site (percent of filtered load) of early distal tubular segments in the exposed kidney. It counts as functional. The procedure, abridged:
as §2

Experiment [6] can be described thus: Ratio of number of tubules/number of rats of late distal tubular segments in the exposed kidney. It is filed as functional.
Experiment [7] is filed under the species Rattus norvegicus. The experiment in a line: K+ concentration in plasma sample of rat. It counts as functional, organism-based. The procedure, abridged: (§3)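 Male adult Sprague-Dawley rats infused with Ringer's solution at 2 mL/100 g per h plus [3H]inulin (100 μCi/h). Two 30-min urine collections with midpoint blood samples form the control period. A single iv bolus of 0.1 mg/kg is given over 20–30 s, and 30 min later two more 30-min periods follow, with iv fluid replacement. Urine volume, Na+, K+ and inulin counts are measured, and GFR and fractional excretion are calculated by standard formulae. Paired t test, n = 8.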

The species named for experiment [8] is Rattus norvegicus. The experiment in a line: Single nephron glomerular filtration rate of late distal tubular segments in the exposed kidney. It is filed as functional. The procedure, abridged: as §2
The species entered for experiment [9] is Rattus norvegicus. Put plainly: Tubular fluid-to-plasma concentration ratio for inulin of late distal tubular segments in the exposed kidney. It counts as functional. The procedure, abridged: as §2
The species entered for experiment [10] is Rattus norvegicus. The experiment in a line: Urine-to-plasma concentration ratio for inulin in rat. It is filed as functional. The gist of the method: as §3
The species entered for experiment [11] is Rattus norvegicus. The experiment in a line: Urine flow rate of early distal tubular segments in the exposed kidney. It counts as functional. The gist of the method:
as §2

For experiment [12], the species on record is Rattus norvegicus. The experiment in a line: Fractional delivery of Na+ to puncture site (percent of filtered load) of late distal tubular segments in the exposed kidney. It is filed as functional. The gist of the method:
as §2

For experiment [13], the species on record is Rattus norvegicus. Put plainly: Fractional excretion of K+ (percent of filtered load) in rat. It counts as functional. The gist of the method: as §3
The species entered for experiment [14] is Rattus norvegicus. The experiment in a line: Na+ concentration in plasma sample of rat. It counts as functional, organism-based. The procedure, abridged:
as §3

Experiment [15] is filed under the species Rattus norvegicus. Put plainly: Single nephron glomerular filtration rate of early distal tubular segments in the exposed kidney. It counts as functional. The procedure, abridged: as §2
The species named for experiment [16] is Rattus norvegicus. Put plainly: Fractional delivery of K+ to puncture site (percent of filtered load) of late distal tubular segments in the exposed kidney. It counts as functional. The gist of the method:
as §2

The species named for experiment [17] is Rattus norvegicus. Put plainly: Tubular fluid-to-plasma concentration ratio for inulin of early distal tubular segments in the exposed kidney. It counts as functional. The gist of the method:
as §2

The species entered for experiment [18] is Rattus norvegicus. Put plainly: Fractional excretion of Na+ (percent of filtered load) in rat. It is filed as functional. The procedure, abridged:
as §3

The species entered for experiment [19] is Rattus norvegicus. Put plainly: Glomerular filtration rate (per one kidney) per 100 g body weight of rat. It counts as functional. The gist of the method: as §3
The species named for experiment [20] is Rattus norvegicus. The experiment in a line: Urine flow rate of late distal tubular segments in the exposed kidney. It counts as functional. The procedure, abridged: as §2
For experiment [21], the species on record is Rattus norvegicus. The experiment in a line: Urine flow rate per kidney was evaluated in rat. It counts as functional. The gist of the method:
as §3

Experiment [22] concerns Rattus norvegicus. The experiment in a line: Natriuretic potency was evaluated as oral dose required to produce an excretion of 2 mequiv of Na+/Kg of rat body weight; IA means Inactive. It is filed as functional, organism-based. The gist of the method: as §1

Calls of active or inactive are those of the source. The calls are words filed in the database; no cut-off is given here.

Turning to `NCc1cc(C(=O)c2cc3c(c(Cl)c2Cl)OC(C(N)=O)C3)ccc1O` (centres undefined), in experiment [1], the ED2 is 2.95 mg/kg.

On to `NS(=O)(=O)c1cc(C(=O)O)c(NCc2ccco2)cc1Cl` [FUROSEMIDE], for which the ED5 in experiment [2] is 3.5 mg/kg. In addition, the ED2 in experiment [3] was found to be 9.5 mg/kg.

For `NCc1cc(Cc2cc3c(c(Cl)c2Cl)OC(CO)C3)ccc1O` (centres undefined), the ED2 in experiment [1] turned out to be 10.2 mg/kg.

Consider `CCOC(=O)C1Cc2cc(Cc3cc(CN)c(O)c(CN)c3)c(Cl)c(Cl)c2O1` (centres undefined), for which the ED2 in experiment [1] amounted to 49 mg/kg.

Consider `NCc1cc(C(=O)c2cc3c(c(Cl)c2Cl)OC(CO)C3)ccc1O` (centres undefined), for which, in [1], the ED2 was 0.95 mg/kg.

For `CCOC(=O)C1Cc2cc(C(=O)c3cc(Cl)c(O)c(CN)c3)c(Cl)c(Cl)c2O1` (centres undefined), in experiment [1], the ED2 stood at 21.5 mg/kg.

For the compound `CCCCNc1cc(C(=O)O)cc(S(N)(=O)=O)c1Oc1ccccc1` [BUMETANIDE], the ED5 in experiment [2] was found to be 0.15 mg/kg. The ED2 in experiment [3] is 8.5 mg/kg.

For `CCOC(=O)C1Cc2cc(C(=O)c3ccc(O)c(CN)c3)c(Cl)c(Cl)c2O1` (centres undefined), the ED5 in experiment [2] came to 0.11 mg/kg. The FD in experiment [4] amounted to 13.6%; in experiment [5], 23%; in experiment [12] it was 8.1%; in experiment [16] it was 23.6%. Further, in experiment [6], the Ratio was 8. The Plasma in experiment [7] was 3.57 mM; in experiment [14] it was 144 mM. The values for the SNGFR in experiment [8] and in experiment [15] were 33.9 nL/min and 35.7 nL/min, respectively. The TF/P worked out at 8.48 in experiment [9] and 4.39 in experiment [17]. In experiment [10], the U/P is recorded as 19.7. For the same compound, the Rate was found to be 8.2 nL/min in [11], 4.6 nL/min in experiment [20] and 67.6 µL/min in [21]. Moreover, the FE in [13] is on record as 54.6%; in experiment [18], 6.3%. Also, in experiment [19], the GFR came to 0.46 mL/min. The ED2 in [3] worked out at 0.12 mg/kg.

As to `NCc1cc(C(=O)c2cc3c(c(Cl)c2Cl)OC(C(=O)O)C3)ccc1O` (centres undefined), in experiment [22], the ED2 result was “inactive”.

For the compound `CCOC(=O)C1Cc2cc(Cc3ccc(O)c(CN)c3)c(Cl)c(Cl)c2O1` (centres undefined), in [1], the ED2 was 8 mg/kg.

With `CCOC(=O)C1Cc2cc(C(=O)c3cc(CN(C)C)c(O)c(CN(C)C)c3)c(Cl)c(Cl)c2O1` (centres undefined), in experiment [1], the ED2 was determined as 1.82 mg/kg.

Regarding `NS(=O)(=O)c1cc(C(=O)O)cc(N2CCCC2)c1Oc1ccccc1` [PIRETANIDE], the ED5 in [2] is 0.25 mg/kg. The ED2 in experiment [3] turned out to be 0.89 mg/kg.

The values above are taken from ChEMBL document CHEMBL1122991, “[(Aminomethyl)aryloxy]acetic acid esters. A new class of high-ceiling diuretics. 4. Substituted 6,7-dichloro-2,3-dihydrobenzofurans derived by ring annelation” (1985).
